≈ marks a conversion by molar mass, not a printed value.
What was measured:
Assay type in all cases: functional
Fusarium verticillioides [1] = test: Antifungal activity against Fusarium moniliforme after 48 hrs by cup diffusion method
Pseudomonas aeruginosa [2] = test: Antibacterial activity against Pseudomonas aeruginosa MTCC 1688 after 24 hrs by cup diffusion method; details: MTCC 1688, 24 h
Staphylococcus aureus [3] = test: Antibacterial activity against Staphylococcus aureus MTCC 737 after 24 hrs by cup diffusion method; details: MTCC 737, 24 h
Aspergillus flavus [4] = test: Antifungal activity against Aspergillus flavus at 20 ug after 48 hrs by cup diffusion method; details: read-out: IZ
Outline: (§1)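 Cup diffusion on 9 cm plates seeded with 1 × 10⁶ cfu of fungi, with spores adjusted to at least 1 × 10⁶ cfu/ml in potato dextrose broth. Compound in DMF was placed in 5 mm agar cups and left 1 h to diffuse. Plates were incubated at 28 °C for 48 h and the inhibition zone read in mm. DMF was the negative control.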

Klebsiella pneumoniae [5] = test: Antibacterial activity against Klebsiella pneumoniae […] after 24 hrs by cup diffusion method
Fusarium oxysporum [6] = test: Antifungal activity against Fusarium oxysporum after 48 hrs by cup diffusion method
Klebsiella pneumoniae [7] = test: Antibacterial activity against Klebsiella pneumoniae […] at 20 ug after 24 hrs by cup diffusion method; details: read-out: IZ
Outline: (§2)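 Agar cup diffusion. Plates of sterile medium in 9 cm dishes were seeded with 1 × 10⁵ cfu of bacteria, with the suspension adjusted to at least 1 × 10⁵ cfu/ml in nutrient broth. Compound in DMF was placed in 5 mm cups and pre-diffused for 1 h. Plates were incubated at 37 °C for 24 h and the inhibition zone measured in mm. DMF served as negative control.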

Staphylococcus aureus [8] = test: Antibacterial activity against Staphylococcus aureus MTCC 737 at 20 ug after 24 hrs by cup diffusion method; details: MTCC 737, 24 h, read-out: IZ; outline: as §2
Aspergillus flavus [9] = test: Antifungal activity against Aspergillus flavus after 48 hrs by cup diffusion method
Aspergillus niger [10] = test: Antifungal activity against Aspergillus niger after 48 hrs by cup diffusion method
Fusarium oxysporum [11] = test: Antifungal activity against Fusarium oxysporum at 20 ug after 48 hrs by cup diffusion method; details: read-out: IZ; outline: as §1
Escherichia coli [12] = test: Antibacterial activity against Escherichia coli MTCC 443 at 20 ug after 24 hrs by cup diffusion method; details: MTCC 443, 24 h, read-out: IZ; outline: as §2
Pseudomonas aeruginosa [13] = test: Antibacterial activity against Pseudomonas aeruginosa MTCC 1688 at 20 ug after 24 hrs by cup diffusion method; details: MTCC 1688, 24 h, read-out: IZ; outline: as §2
Fusarium verticillioides [14] = test: Antifungal activity against Fusarium moniliforme at 20 ug after 48 hrs by cup diffusion method; details: read-out: IZ; outline: as §1
Escherichia coli [15] = test: Antibacterial activity against Escherichia coli MTCC 443 after 24 hrs by cup diffusion method; details: MTCC 443, 24 h
Aspergillus niger [16] = test: Antifungal activity against Aspergillus niger at 20 ug after 48 hrs by cup diffusion method; details: read-out: IZ; outline: as §1

| Structure (SMILES) | MIC (Fusarium verticillioides [1]) [µg/mL] | MIC (Pseudomonas aeruginosa [2]) [µg/mL] | MIC (Staphylococcus aureus [3]) [µg/mL] | zone of inhibition at 20 µg/disc (Aspergillus flavus [4]) [mm] | MIC (Klebsiella pneumoniae [5]) [µg/mL] | MIC (Fusarium oxysporum [6]) [µg/mL] | zone of inhibition at 20 µg/disc (Klebsiella pneumoniae [7]) [mm] | zone of inhibition at 20 µg/disc (Staphylococcus aureus [8]) [mm] | MIC (Aspergillus flavus [9]) [µg/mL] | MIC (Aspergillus niger [10]) [µg/mL] | zone of inhibition at 20 µg/disc (Fusarium oxysporum [11]) [mm] | zone of inhibition at 20 µg/disc (Escherichia coli [12]) [mm] | zone of inhibition at 20 µg/disc (Pseudomonas aeruginosa [13]) [mm] | zone of inhibition at 20 µg/disc (Fusarium verticillioides [14]) [mm] | MIC (Escherichia coli [15]) [µg/mL] | zone of inhibition at 20 µg/disc (Aspergillus niger [16]) [mm] |
| --- | --- | --- | --- | --- | --- | --- | --- | --- | --- | --- | --- | --- | --- | --- | --- | --- |
| N#CC1CCC(c2ccc3c(c2)CCC3)=NO1 (centres undefined) | 40 (≈ 177 µM) | 15 (≈ 66.3 µM) | 15 (≈ 66.3 µM) | 9.5 | 20 (≈ 88.4 µM) | 35 (≈ 155 µM) | 23.8 | 17.7 | 40 (≈ 177 µM) | 35 (≈ 155 µM) | 17.7 | 15.5 | 31.5 | 13.5 | 25 (≈ 110 µM) | 10.7 |
| Cc1ccc(C2=NOC(Cc3ccc4c(c3)OCO4)CC2)cc1 (centres undefined) | 20 (≈ 64.6 µM) | 20 (≈ 64.6 µM) | 15 (≈ 48.5 µM) | 17.8 | 20 (≈ 64.6 µM) | 10 (≈ 32.3 µM) | 19.7 | 12.8 | 15 (≈ 48.5 µM) | 20 (≈ 64.6 µM) | 24.5 | 10.7 | 11.2 | 19.5 | 25 (≈ 80.8 µM) | 15.7 |
| Cc1ccc(C2=NOC(CCl)CC2)cc1C (centres undefined) | 20 (≈ 84.1 µM) | 15 (≈ 63.1 µM) | 10 (≈ 42.1 µM) | 9.5 | 15 (≈ 63.1 µM) | 10 (≈ 42.1 µM) | 15.8 | 20.7 | 15 (≈ 63.1 µM) | 15 (≈ 63.1 µM) | 20.7 | 14.8 | 17.6 | 11.5 | 20 (≈ 84.1 µM) | 8.5 |
| CCOC(=O)C1CCC(c2ccc(OC)c(OC)c2)=NO1 (centres undefined) | 30 (≈ 102 µM) | 15 (≈ 51.1 µM) | 15 (≈ 51.1 µM) | 9.66 | 20 (≈ 68.2 µM) | 35 (≈ 119 µM) | 20.7 | 16.5 | 35 (≈ 119 µM) | 35 (≈ 119 µM) | 16.7 | 14.7 | 25.7 | 11.7 | 30 (≈ 102 µM) | 8 |
| COc1ccc(C2=NOC(CCl)CC2)cc1OC (centres undefined) | 15 (≈ 55.6 µM) | 15 (≈ 55.6 µM) | 10 (≈ 37.1 µM) | 20.8 | 10 (≈ 37.1 µM) | 10 (≈ 37.1 µM) | 17 | 17.8 | 15 (≈ 55.6 µM) | 20 (≈ 74.1 µM) | 28.7 | 13.8 | 9.83 | 26.5 | 20 (≈ 74.1 µM) | 18.7 |
| Cc1ccc(C2=NOC(CO)CC2)cc1C (centres undefined) | 35 (≈ 160 µM) | 25 (≈ 114 µM) | 15 (≈ 68.4 µM) | 8.66 | 20 (≈ 91.2 µM) | 25 (≈ 114 µM) | 17.7 | 14.8 | 35 (≈ 160 µM) | 30 (≈ 137 µM) | 19.8 | 13.7 | 12.8 | 14.7 | 25 (≈ 114 µM) | 10.7 |
| CCOC(=O)C1CCC(c2ccc(OC)cc2)=NO1 (centres undefined) | 20 (≈ 76 µM) | 20 (≈ 76 µM) | 20 (≈ 76 µM) | 25.5 | 25 (≈ 95 µM) | 10 (≈ 38 µM) | 14.8 | 16.7 | 10 (≈ 38 µM) | 15 (≈ 57 µM) | 30.7 | 24.7 | 23.7 | 28 | 35 (≈ 133 µM) | 24.2 |
| OCC1CCC(c2ccc3c(c2)CCC3)=NO1 (centres undefined) | 35 (≈ 151 µM) | 20 (≈ 86.5 µM) | 20 (≈ 86.5 µM) | 9.83 | 25 (≈ 108 µM) | 25 (≈ 108 µM) | 17.7 | 10.7 | 30 (≈ 130 µM) | 30 (≈ 130 µM) | 18.8 | 10.5 | 13.7 | 13.7 | 35 (≈ 151 µM) | 7.66 |
| c1cc2c(cc1CC1CCC(c3ccc4c(c3)CCC4)=NO1)OCO2 (centres undefined) | 20 (≈ 59.6 µM) | 15 (≈ 44.7 µM) | 10 (≈ 29.8 µM) | 20.7 | 15 (≈ 44.7 µM) | 15 (≈ 44.7 µM) | 16.5 | 15.7 | 15 (≈ 44.7 µM) | 20 (≈ 59.6 µM) | 26.7 | 11.5 | 21.5 | 21.5 | 25 (≈ 74.5 µM) | 18.7 |
